Source: ChEMBL document CHEMBL1123445, “Synthesis and antifolate properties of 5,10-methylenetetrahydro-8,10-dideazaminopterin” (J Med Chem, 1986)
Values after ≈ are worked out from the molar mass of the structure shown.

Experiments:
Enterococcus faecium [1] = assay: Compound was evaluated for growth inhibition in Streptococcus faecium MTX-resistant; assay type: functional, organism-based
Summary of the method: (§1)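 Bacterial growth inhibition was run in medium with folate at 1 ng/mL.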

Thymidylate synthase = molecular target: T1, Thymidylate synthase (Lactobacillus casei, UniProt P00469); assay: Compound was evaluated for the inhibition of thymidylate synthase (TS) derived from Lactobacillus casei; set-up: species or system Lacticaseibacillus casei
T1 sequence (P00469 whole entry): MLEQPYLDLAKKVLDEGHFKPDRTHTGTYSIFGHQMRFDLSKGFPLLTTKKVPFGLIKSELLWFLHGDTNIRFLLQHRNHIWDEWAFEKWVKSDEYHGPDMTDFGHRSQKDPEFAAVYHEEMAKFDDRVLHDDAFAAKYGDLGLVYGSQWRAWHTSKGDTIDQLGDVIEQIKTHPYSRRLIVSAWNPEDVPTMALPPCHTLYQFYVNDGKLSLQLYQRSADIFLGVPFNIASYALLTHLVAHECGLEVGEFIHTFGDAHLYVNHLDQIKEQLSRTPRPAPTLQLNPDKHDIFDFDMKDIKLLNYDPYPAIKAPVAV

L1210 [2] = assay: Compound was evaluated for inhibitory activity against DHFR in L1210 cells; assay type: functional, cell-based, Mus musculus
Lacticaseibacillus casei [3] = assay: Compound was evaluated for growth inhibition in Lactobacillus casei ATCC 7469; assay type: functional, organism-based
Summary of the method: (§2)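 Lactobacillus casei growth was measured in medium with folate at 1 ng/mL.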

Lacticaseibacillus casei [4] = assay: Compound was evaluated for growth inhibition in Lactobacillus casei MTX-resistant; assay type: functional, organism-based; summary of the method: as §2
Dihydrofolate reductase = Dihydrofolate reductase (Lactobacillus casei, UniProt P00381); assay: Compound was evaluated for the inhibition of dihydrofolate reductase (DHFR)derived from Lactobacillus casei; set-up: species or system Lacticaseibacillus casei
Enterococcus faecium [5] = assay: Compound was evaluated for growth inhibition in Streptococcus faecium ATCC 8043; assay type: functional, organism-based; summary of the method: as §1
L1210 [6] = assay: Compound was evaluated for growth inhibition in L1210 murine leukemia cells; assay type: functional, cell-based; details: Mus musculus
[7] = Lacticaseibacillus casei, read-out: IC50

Sequence of Dihydrofolate reductase (P00381 whole entry): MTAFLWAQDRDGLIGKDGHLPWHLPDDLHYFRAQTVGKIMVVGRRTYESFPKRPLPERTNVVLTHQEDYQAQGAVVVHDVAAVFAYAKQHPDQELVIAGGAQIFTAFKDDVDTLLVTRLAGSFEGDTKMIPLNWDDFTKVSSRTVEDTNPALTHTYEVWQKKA

| SMILES | IC50 (Enterococcus faecium [1]) | IC50 (Thymidylate synthase) | Ki (L1210 [2]) | IC50 (Lacticaseibacillus casei [3]) | IC50 (Lacticaseibacillus casei [4]; [7]) | IC50 (Dihydrofolate reductase) | IC50 (Enterococcus faecium [5]) | IC50 (L1210 [6]) | IC50 (Lacticaseibacillus casei [4]) |
| --- | --- | --- | --- | --- | --- | --- | --- | --- | --- |
| Nc1nc(N)c2c(n1)CCC1CC(c3ccc(C(=O)NC(CCC(=O)O)C(=O)O)cc3)CN21 (configuration not stated) | 530 ng/mL (≈ 1.17 µM) | > 500000 nM | > 10 nM | 1 ng/mL (≈ 0.0022 µM) | > 10000 ng/mL | 1500 nM | 2 ng/mL (≈ 0.0044 µM) | 250 nM | – |
| CN(Cc1cnc2nc(N)nc(N)c2n1)c1ccc(C(=O)N[C@@H](CCC(=O)O)C(=O)O)cc1 [METHOTREXATE] | 3300 ng/mL (≈ 7.26 µM) | – | 0.0032 nM | 0.009 ng/mL (≈ 1.98e-05 µM) | – | – | 0.2 ng/mL (≈ 0.00044 µM) | 2.5 nM | > 500000 ng/mL |
| Nc1nc(N)c2c(n1)CCC1CC(c3ccc(C(=O)NC(CCC(=O)O)C(=O)O)cc3)C(=O)N21 (configuration not stated) | > 10000 ng/mL | > 200000 nM | > 10 nM | 0.54 ng/mL (≈ 0.00115 µM) | > 10000 ng/mL | 1600 nM | 6.2 ng/mL (≈ 0.0132 µM) | > 10000 nM | – |
